Active and inactive are the calls of the source. The rule behind the calls is not given here.
How the values were obtained:
Homo sapiens = species on record: Homo sapiens; assay: Agonist activity at HSP70 in human HEK293H cells transfected with HTT17Q assessed as reduction in HTT protein aggregation at 10 uM measured after 6 hrs by DAPI staining based confocal microscopy; format: cell-based
Outline: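 HEK293H cells transfected with 4 μg HTT17Q-mCherry construct; 24 h post-transfection treated with 10 μM compound or DMSO vehicle control for 6 h. Cells stained with DAPI and imaged by confocal microscopy. Aggregates (puncta) counted per cell with a bright-spot detection tool. Significance assessed against DMSO control.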

[1] = molecular target: Histone deacetylase 3 (Homo sapiens) (UniProt O15379); assay: Inhibition of HDAC3 in human HeLa nuclear extract at 0.1 to 1 uM using HDAC substrate incubated for 30 mins by microplate reader assay; format: cell-free
Sequence of Histone deacetylase 3 (Homo sapiens) (O15379 whole entry): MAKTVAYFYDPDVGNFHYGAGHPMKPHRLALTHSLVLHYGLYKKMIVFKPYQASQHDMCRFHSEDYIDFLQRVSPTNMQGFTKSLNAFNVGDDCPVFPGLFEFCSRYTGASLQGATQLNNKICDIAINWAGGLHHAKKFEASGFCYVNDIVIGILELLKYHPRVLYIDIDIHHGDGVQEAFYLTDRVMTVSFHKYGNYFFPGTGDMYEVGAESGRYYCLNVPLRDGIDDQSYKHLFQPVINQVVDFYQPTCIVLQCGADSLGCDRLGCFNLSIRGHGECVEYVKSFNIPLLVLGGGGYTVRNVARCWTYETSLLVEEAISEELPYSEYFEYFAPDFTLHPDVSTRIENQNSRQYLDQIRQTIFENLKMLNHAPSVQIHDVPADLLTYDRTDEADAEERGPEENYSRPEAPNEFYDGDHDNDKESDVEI

[2] = molecular target: Histone deacetylase 1 (Homo sapiens) (UniProt Q13547); assay: Inhibition of HDAC1 in human HeLa nuclear extract at 0.1 to 1 uM using HDAC substrate incubated for 30 mins by microplate reader assay; format: cell-free
Sequence of Histone deacetylase 1 (Homo sapiens) (Q13547 whole entry): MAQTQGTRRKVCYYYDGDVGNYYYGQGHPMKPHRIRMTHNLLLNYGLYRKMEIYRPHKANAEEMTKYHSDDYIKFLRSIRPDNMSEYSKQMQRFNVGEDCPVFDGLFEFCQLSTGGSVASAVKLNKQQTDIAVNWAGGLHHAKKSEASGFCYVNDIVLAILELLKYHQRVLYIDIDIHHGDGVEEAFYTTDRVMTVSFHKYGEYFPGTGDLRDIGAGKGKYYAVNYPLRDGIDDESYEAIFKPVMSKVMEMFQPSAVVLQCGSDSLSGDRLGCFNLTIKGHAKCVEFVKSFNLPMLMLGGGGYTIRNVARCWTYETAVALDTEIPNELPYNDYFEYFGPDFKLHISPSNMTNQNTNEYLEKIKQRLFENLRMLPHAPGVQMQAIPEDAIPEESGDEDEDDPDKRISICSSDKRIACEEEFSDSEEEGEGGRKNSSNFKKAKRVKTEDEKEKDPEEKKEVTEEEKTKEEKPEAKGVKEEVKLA

[3] = molecular target: T1, Histone deacetylase 8 (Homo sapiens) (UniProt Q9BY41); assay: Inhibition of recombinant human GST-His-tagged HDAC8 at 1 uM using fluorogenic HDAC substrate incubated for 30 mins by microplate reader assay relative to control
T1 sequence (whole entry): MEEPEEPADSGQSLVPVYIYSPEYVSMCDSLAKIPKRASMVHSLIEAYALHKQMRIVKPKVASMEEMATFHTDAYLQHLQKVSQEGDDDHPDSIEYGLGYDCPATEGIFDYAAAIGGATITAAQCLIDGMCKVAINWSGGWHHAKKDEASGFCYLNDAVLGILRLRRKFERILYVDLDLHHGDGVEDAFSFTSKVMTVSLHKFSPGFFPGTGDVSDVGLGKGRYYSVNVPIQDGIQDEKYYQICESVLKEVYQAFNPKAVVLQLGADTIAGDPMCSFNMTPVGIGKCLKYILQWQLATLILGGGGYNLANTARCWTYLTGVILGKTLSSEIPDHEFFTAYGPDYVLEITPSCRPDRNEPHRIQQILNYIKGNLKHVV

[4] = molecular target: T2, Histone deacetylase 7 (Homo sapiens) (UniProt Q8WUI4); assay: Inhibition of recombinant human GST-His-tagged HDAC7 at 1 uM using fluorogenic HDAC substrate incubated for 30 mins by microplate reader assay relative to control
T2 sequence (whole entry): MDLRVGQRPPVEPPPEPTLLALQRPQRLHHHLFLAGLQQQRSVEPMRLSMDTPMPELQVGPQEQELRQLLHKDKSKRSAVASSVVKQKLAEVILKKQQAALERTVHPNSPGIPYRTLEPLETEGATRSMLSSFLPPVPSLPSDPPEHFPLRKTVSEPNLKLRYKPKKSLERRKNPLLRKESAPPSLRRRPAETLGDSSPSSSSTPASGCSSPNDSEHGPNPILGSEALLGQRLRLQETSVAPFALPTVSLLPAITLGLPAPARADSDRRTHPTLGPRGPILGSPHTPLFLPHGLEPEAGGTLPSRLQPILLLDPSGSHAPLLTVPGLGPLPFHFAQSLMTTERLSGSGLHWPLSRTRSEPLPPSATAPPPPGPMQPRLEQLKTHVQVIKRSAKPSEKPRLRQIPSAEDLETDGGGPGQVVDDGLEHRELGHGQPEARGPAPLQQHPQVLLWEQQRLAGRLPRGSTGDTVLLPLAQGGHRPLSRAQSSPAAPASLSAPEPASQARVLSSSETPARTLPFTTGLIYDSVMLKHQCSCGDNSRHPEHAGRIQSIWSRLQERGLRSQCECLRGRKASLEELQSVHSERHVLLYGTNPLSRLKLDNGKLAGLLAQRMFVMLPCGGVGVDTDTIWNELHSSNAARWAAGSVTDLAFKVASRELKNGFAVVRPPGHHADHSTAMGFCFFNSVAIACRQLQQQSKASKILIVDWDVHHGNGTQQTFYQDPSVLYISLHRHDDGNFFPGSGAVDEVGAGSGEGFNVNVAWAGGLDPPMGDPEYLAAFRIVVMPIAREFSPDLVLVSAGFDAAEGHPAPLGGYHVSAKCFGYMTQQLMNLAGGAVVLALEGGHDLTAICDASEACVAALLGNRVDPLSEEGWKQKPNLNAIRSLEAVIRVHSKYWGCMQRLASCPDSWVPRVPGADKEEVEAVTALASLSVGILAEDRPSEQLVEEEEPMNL

[5] = molecular target: Histone deacetylase 5 (Homo sapiens) (UniProt Q9UQL6); assay: Inhibition of recombinant human GST-His-tagged HDAC5 at 0.1 to 1 uM using fluorogenic HDAC substrate incubated for 30 mins by microplate reader assay
Sequence of Histone deacetylase 5 (Homo sapiens) (Q9UQL6 whole entry): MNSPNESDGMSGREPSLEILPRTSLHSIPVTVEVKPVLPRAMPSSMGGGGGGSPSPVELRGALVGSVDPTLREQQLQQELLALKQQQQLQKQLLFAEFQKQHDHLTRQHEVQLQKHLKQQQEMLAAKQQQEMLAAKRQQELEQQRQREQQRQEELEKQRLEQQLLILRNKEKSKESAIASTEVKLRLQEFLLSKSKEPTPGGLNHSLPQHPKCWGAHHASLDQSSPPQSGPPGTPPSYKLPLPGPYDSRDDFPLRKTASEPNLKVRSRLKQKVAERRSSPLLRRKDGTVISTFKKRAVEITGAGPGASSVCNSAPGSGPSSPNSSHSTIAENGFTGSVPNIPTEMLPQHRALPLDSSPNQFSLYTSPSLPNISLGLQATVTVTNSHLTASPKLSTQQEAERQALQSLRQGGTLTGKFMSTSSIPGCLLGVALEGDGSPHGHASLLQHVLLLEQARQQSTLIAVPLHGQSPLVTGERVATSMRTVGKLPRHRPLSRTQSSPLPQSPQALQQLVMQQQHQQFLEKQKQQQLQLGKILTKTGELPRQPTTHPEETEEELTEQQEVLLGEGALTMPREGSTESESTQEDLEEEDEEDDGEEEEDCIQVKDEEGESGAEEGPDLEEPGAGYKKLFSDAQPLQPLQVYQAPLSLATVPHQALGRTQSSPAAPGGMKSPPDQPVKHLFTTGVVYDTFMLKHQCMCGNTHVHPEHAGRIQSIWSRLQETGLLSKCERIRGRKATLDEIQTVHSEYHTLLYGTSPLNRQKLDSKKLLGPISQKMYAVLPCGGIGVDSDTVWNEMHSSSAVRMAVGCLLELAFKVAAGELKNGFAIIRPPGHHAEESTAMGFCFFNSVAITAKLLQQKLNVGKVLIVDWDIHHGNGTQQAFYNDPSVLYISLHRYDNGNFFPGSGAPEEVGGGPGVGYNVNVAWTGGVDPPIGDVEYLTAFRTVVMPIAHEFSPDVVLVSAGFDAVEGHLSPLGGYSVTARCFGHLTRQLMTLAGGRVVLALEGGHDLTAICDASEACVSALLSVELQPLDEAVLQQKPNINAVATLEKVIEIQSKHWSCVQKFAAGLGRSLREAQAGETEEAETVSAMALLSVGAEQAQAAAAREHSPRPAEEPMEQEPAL

[6] = molecular target: Histone deacetylase 2 (Homo sapiens) (UniProt Q92769); assay: Inhibition of HDAC2 in human HeLa nuclear extract at 0.1 to 1 uM using HDAC substrate incubated for 30 mins by microplate reader assay; format: cell-free
Sequence of Histone deacetylase 2 (Homo sapiens) (Q92769 whole entry): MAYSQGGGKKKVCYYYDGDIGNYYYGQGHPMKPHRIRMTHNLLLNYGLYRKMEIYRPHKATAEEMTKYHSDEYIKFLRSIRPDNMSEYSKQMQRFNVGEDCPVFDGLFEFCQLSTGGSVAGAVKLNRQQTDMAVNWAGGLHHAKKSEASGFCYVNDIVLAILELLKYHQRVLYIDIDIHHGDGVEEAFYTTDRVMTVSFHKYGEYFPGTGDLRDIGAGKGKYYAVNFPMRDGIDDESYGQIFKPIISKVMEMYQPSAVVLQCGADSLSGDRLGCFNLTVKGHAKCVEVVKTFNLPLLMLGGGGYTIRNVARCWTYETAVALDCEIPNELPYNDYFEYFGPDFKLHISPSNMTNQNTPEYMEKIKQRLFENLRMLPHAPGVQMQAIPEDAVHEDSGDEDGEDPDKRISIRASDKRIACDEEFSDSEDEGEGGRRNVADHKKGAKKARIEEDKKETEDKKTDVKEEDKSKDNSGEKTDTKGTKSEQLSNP

[7] = molecular target: Histone deacetylase 4 (Homo sapiens) (UniProt P56524); assay: Inhibition of recombinant human GST-His-tagged HDAC4 at 0.1 to 1 uM using fluorogenic HDAC substrate incubated for 30 mins by microplate reader assay
Sequence of Histone deacetylase 4 (Homo sapiens) (P56524 whole entry): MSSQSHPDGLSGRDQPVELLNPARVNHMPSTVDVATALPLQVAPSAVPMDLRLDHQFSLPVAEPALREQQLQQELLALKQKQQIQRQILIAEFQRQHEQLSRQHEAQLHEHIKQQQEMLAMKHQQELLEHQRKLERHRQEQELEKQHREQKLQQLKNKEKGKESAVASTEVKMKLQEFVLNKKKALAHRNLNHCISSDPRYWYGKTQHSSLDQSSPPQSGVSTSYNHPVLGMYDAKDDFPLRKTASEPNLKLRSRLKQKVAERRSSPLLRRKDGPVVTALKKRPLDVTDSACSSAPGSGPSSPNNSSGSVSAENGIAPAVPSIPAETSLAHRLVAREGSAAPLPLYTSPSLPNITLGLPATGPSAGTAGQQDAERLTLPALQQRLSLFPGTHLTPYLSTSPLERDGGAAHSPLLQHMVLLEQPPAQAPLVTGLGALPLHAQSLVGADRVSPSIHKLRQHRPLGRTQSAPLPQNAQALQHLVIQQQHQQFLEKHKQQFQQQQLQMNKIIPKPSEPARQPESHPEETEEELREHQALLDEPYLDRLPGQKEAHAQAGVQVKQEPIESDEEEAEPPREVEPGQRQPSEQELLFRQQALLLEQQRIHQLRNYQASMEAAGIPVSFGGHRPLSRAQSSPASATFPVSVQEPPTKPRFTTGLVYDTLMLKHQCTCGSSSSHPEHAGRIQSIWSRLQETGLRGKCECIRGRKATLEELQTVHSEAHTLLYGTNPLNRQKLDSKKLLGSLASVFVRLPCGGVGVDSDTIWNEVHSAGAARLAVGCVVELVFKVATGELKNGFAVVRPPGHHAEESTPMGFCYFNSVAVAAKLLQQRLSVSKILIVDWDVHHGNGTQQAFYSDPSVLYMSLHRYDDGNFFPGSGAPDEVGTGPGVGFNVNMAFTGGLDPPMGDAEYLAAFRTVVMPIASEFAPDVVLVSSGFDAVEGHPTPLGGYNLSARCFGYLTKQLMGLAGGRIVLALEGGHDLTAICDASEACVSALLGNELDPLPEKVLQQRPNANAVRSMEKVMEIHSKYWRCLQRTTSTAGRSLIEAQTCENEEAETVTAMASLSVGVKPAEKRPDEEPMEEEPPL

[8] = molecular target: T3, Protein deacetylase HDAC6 (Homo sapiens) (UniProt Q9UBN7); assay: Inhibition of recombinant human GST-His-tagged HDAC6 at 0.1 to 1 uM using fluorogenic HDAC substrate incubated for 30 mins by microplate reader assay
T3 sequence (whole entry): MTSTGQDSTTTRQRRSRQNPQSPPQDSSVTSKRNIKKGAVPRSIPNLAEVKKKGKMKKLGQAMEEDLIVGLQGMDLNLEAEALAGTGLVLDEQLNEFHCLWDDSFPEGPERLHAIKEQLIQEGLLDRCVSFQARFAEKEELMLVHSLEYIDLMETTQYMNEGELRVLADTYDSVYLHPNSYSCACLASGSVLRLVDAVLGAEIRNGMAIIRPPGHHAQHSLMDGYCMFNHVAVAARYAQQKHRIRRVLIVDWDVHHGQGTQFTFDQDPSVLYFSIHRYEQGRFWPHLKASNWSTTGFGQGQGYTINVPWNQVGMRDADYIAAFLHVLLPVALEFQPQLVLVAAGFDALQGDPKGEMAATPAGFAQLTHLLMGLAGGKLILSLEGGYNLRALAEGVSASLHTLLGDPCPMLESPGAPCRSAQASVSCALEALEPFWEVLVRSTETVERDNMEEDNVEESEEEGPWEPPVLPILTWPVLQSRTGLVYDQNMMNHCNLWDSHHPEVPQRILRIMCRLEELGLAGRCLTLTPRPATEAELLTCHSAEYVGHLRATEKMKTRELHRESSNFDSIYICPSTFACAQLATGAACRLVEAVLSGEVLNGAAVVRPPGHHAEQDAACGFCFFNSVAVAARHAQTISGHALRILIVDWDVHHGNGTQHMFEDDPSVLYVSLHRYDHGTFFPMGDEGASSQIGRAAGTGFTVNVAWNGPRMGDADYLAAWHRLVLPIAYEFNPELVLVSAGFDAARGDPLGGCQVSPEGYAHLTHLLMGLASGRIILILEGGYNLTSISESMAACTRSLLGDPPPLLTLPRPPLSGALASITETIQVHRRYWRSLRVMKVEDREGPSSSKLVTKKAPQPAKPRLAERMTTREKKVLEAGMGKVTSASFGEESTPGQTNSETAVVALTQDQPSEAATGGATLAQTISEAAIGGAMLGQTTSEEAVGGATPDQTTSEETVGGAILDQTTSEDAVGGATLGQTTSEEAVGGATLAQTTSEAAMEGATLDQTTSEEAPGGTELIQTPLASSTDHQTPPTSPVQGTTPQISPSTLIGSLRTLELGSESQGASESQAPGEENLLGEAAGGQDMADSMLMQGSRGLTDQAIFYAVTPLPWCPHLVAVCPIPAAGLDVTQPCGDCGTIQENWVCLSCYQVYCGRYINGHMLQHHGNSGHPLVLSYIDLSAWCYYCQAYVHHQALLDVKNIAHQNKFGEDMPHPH

| Compound | Activity (Homo sapiens) | inhibition [1] | inhibition [2] | inhibition [3] | inhibition [4] | inhibition [5] | inhibition [6] | inhibition [7] | inhibition [8] |
| --- | --- | --- | --- | --- | --- | --- | --- | --- | --- |
| CC1=C(C(=O)OCc2ccccc2)C(c2ccc(Cl)cc2Cl)NC(=O)N1CCCC(=O)O (stereo not given) | Active |  |  |  |  |  |  |  |  |
| O=C(O)CCCN1C=C(C(=O)O)C(c2ccc(Cl)cc2Cl)NS1(=O)=O (stereo not given) | Active |  |  |  |  |  |  |  |  |
| COC(=O)CCCN1C=C(C(=O)OCc2ccccc2)C(c2ccc(Cl)cc2Cl)NS1(=O)=O (stereo not given) | Active |  |  |  |  |  |  |  |  |
| CCOC(=O)C1=CN(Cc2ccc(C(=O)NO)cc2)S(=O)(=O)NC1c1ccc(Cl)cc1Cl (stereo not given) | Active | inactive | inactive | 35 to 60% | 40% | inactive | inactive | inactive | inactive |
| CCOC(=O)C1=CN(CCCC(=O)OC)S(=O)(=O)NC1c1ccc(Cl)cc1Cl (stereo not given) | Active |  |  |  |  |  |  |  |  |
| CCOC(=O)C1=CN(Cc2ccc(CO)cc2)S(=O)(=O)NC1c1ccc(Cl)cc1Cl (stereo not given) | Active |  |  |  |  |  |  |  |  |
| CCOC(=O)C1=CNS(=O)(=O)N(Cc2ccc(C(=O)O)cc2)C1c1ccc(Cl)cc1Cl (stereo not given) | Active | inactive | inactive | 35 to 60% |  | inactive | inactive | inactive | inactive |
| CCOC(=O)C1=CN(C(=O)OC(C)(C)C)S(=O)(=O)N(Cc2ccc(C(=O)OC(C)(C)C)cc2)C1c1ccc(Cl)cc1Cl (stereo not given) | Active |  |  |  |  |  |  |  |  |
| COC(=O)CCCN1C=C(C(=O)O)C(c2ccc(Cl)cc2Cl)NS1(=O)=O (stereo not given) | Active | inactive | inactive | 35 to 60% |  | inactive | inactive | inactive | inactive |
| CCOC(=O)C1=CN(CCCC(=O)NO)S(=O)(=O)NC1c1ccc(Cl)cc1Cl (stereo not given) | Active | inactive | inactive | 35 to 60% |  | inactive | inactive | inactive | inactive |
| CCOC(=O)C1=CN(Cc2ccc(C(=O)O)cc2)S(=O)(=O)NC1c1ccc(Cl)cc1Cl (stereo not given) | Active |  |  |  |  |  |  |  |  |
